{"source": "paper PMC3786204", "about": "(Journal of immunology (Baltimore, Md. : 1950), 2013)", "molecules": {"B1": {"name": "sIFNγ-rec1: soluble IFN-γ receptor 1, IFN-γ blocker (protein, UniProt P15260 18-245, looked up)", "extracellular domain": "EMGTADLGPSSVPTPTNVTIESYNMNPIVYWEYQIMPQVPVFTVEVKNYGVKNSEWIDACINISHHYCNISDHVGDPSNSLWVRVKARVGQKESAYAKSEEFAVCRDGKIGPPKLDIRKEEKQIMIDIFHPSVFVNGDEQEVDYDPETTCYIRVYNVYVRMNGSEIQYKILTQKEDDCDEIQCQLAIPVSSLNSQYCVSAEGVLHVWGVTTEKSKEVCITIFNSSIKG", "modifications": "extracellular domain"}, "B2": {"name": "sTNF-rec1: Human soluble TNF receptor I, TNF-α blocker (protein, UniProt P19438 30-211, looked up)", "extracellular domain": "LVPHLGDREKRDSVCPQGKYIHPQNNSICCTKCHKGTYLYNDCPGPGQDTDCRECESGSFTASENHLRHCLSCSKCRKEMGQVEISSCTVDRDTVCGCRKNQYRHYWSENLFQCFNCSLCLNGTVHLSCQEKQNTVCTCHAGFFLRENECVSCSNCKKSLECTKLCLPQIENVKGTEDSGTT", "modifications": "extracellular domain"}}, "assay_type_in_all_cases": "cell-based, human", "key": {"DENV3 specific CTL": {"system": "DENV3 specific CTL", "assay": "Surface CD8 expression on DENV3 epitope specific CTL", "conditions": "CTL primed against DENV3 NS3 399–407 KLNDWDFVV", "outline": "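CD8+ T cells were negatively selected from HIV-1-seronegative HLA-A*0201 donors and plated at 7.5×10^5/well. They were primed with DENV3 epitope-pulsed αDC1 (7.5×10^4/well) plus γ-irradiated J558-CD40L cells (5×10^4/well). rhIL-2 (50 IU/ml), rhIL-7 (10 ng/ml) and rhIL-15 (1 ng/ml) were added at day 4. CTL were tested against serotype-variant peptides, with CD8 read by flow cytometry.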"}, "iDC": {"system": "iDC", "assay": "Microscopy of iDC:CTL co-cultures", "conditions": "24 h co-culture, light microscopy", "outline": "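CTL (2×10^5 cells/well) were added to day-5 autologous iDC cultures with 1 μg/ml irrelevant, priming or variant 9mer peptide. Co-cultures were examined by light microscopy after 24h. For SEM, cells grew on glass coverslips removed at 24h, fixed in 2.5% glutaraldehyde in PBS and post-fixed in 1% aqueous osmium tetroxide.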"}, "autologous iDC [1]": {"system": "autologous iDC", "assay": "4 h 51Cr-release cytotoxicity assay", "conditions": "1 μg/ml peptide, TLN9-specific CTL", "outline": "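Targets were autologous iDC, generated by culturing monocytes 5–7 days in IMDM with 10% FBS, GM-CSF and IL-4 (both 1000 IU/ml), then peptide-pulsed. Effectors were CTL primed in vitro from CD8+ T cells of HIV-1-seronegative HLA-A*0201 donors, using peptide-pulsed αDC1. Lysis was read by standard 4 h 51Cr release.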"}, "[2]": {"system": "HIV-1 p24 Gag151–159 specific CTL", "assay": "Surface CD8 expression on peptide reactive CTL", "conditions": "TLN9-specific CTL, gated on IFN-γ producing cells; CTL lines from 5 donors", "outline": "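CTL lines were primed in vitro from 5 HIV-1-naïve donors and maintained with IL-2 (200 IU/ml) and IL-7 (10 ng/ml). They were restimulated with peptide variants and assessed by intracellular cytokine staining with anti-CD28/CD49d and Golgistop/Golgiplug. CD8 MFI was read on IFN-γ-producing cells by multiparameter flow cytometry. Statistics used one-way ANOVA with Tukey post hoc test.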"}, "[3]": {"system": "autologous pre-activated CD4+ T cells", "assay": "CTL cytotoxicity against peptide-pulsed CD4+ T cell targets", "conditions": "targets pulsed with 1 μg/mL peptide, 18h co-culture", "outline": "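Targets: PBMC activated 5 days with PHA (1μg/ml) and rIL-2 (100 IU/ml), then CD4+ cells negatively selected, pulsed 1 h with 1μg/mL peptide and washed. Co-cultured with CTL 18h at 37°C at CTL:target 3:1, 1:1, 0.3:1 and 0:1. Stained for CD4/CD8, fixed/permeabilized, 7-AAD 20 min at 37°C. Linear 7-AAD on singlet CD4+ events scored G1, S/G2 and sub-G1 fractions. 4 experiments.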"}, "[4]": {"system": "Gag77–85 reactive CTL from HIV-1 positive donor", "assay": "Surface CD8 expression on memory CTL expanded from HIV-1 positive donor PBMC", "conditions": "CTL expanded from PBMC 6 months post seroconversion"}, "autologous iDC [5]": {"system": "autologous iDC", "assay": "Flow cytometry viability and recovery of iDC in CTL:DC co-cultures", "conditions": "CTL and iDC co-culture, 6h, 3:1 CTL:DC", "outline": "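CTL were added to day-5 autologous iDC for 6h at 3:1 (CTL:DC). Cultures had no peptide, irrelevant control, priming or variant peptide; titration used decreasing cognate peptide down to .001 μg/ml. Cell loss came from recovered cell-type ratios gated by light scatter and CD3 (T cells) or CD86 (DC). Viability of DC-gated events used LIVE/DEAD Aqua. Three experiments, ± standard error.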"}, "DC [6]": {"system": "DC", "assay": "DC maturation, surface CD86 by flow cytometry", "conditions": "48h; for Effect on CTL-induced DC maturation (CD86 enhancement): PLN9 expressing DC + CTL, sTNF-R1 0.1 μg/ml, sIFNγ-R1 1 μg/ml", "outline": "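Day 5 autologous immature DC were co-cultured for 48h with TLN9-specific CTL (2×10^5 cells/well) plus variant peptide PLN9 (1 μg/ml), with or without blockers sTNF-RI (0.1 μg/ml) or IFNγ-R1 (1 μg/ml). Controls were TNF-α (50 ng/ml)-matured DC and peptide-exposed DC without CTL. DC surface CD86 was measured by flow cytometry.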"}, "DC [7]": {"system": "DC", "assay": "DC IL-12p70 producing capacity after CD40L stimulation", "conditions": "exogenous TNF-α 50 ng/ml, 48h, then CD40L stimulation"}}}
{"molecule": "KLNDWDFVV [reference compound]", "values": [{"measurement": "CD8 expression on reactive CTL", "setting": "DENV3 specific CTL", "result": "down-regulation of CD8"}]}
{"molecule": "KLTDWDFVV", "values": [{"measurement": "CD8 expression on reactive CTL", "setting": "DENV3 specific CTL", "result": "CD8 expression was maintained"}]}
{"molecule": "PLNAWVKVV [PLN9]", "values": [{"measurement": "DC morphology / survival in co-culture with CTL", "setting": "iDC", "result": "pronounced webbed network of long cellular extensions"}, {"measurement": "CTL lytic activity against peptide-labeled iDC", "setting": "autologous iDC [1]", "result": "dramatically reduced"}, {"measurement": "Surface expression of CD8 on peptide reactive CTL", "setting": "[2]", "result": "maintained"}, {"measurement": "Killing of peptide-labeled CD4+ T cell targets by TLN9-specific CTL", "setting": "[3]", "result": "not effectively killed"}]}
{"molecule": "RTNDWDFVV", "values": [{"measurement": "CD8 expression on reactive CTL", "setting": "DENV3 specific CTL", "result": "CD8 expression was maintained"}]}
{"molecule": "SLFNTVATL", "values": [{"measurement": "CD8 expression on reactive CTL", "setting": "[4]", "result": "down-regulation occurred"}]}
{"molecule": "TLNAWVKVV [TLN9]", "values": [{"measurement": "DC morphology / survival in co-culture with CTL", "setting": "iDC", "result": "failed to survive"}, {"measurement": "CTL lytic activity against peptide-labeled iDC", "setting": "autologous iDC [1]", "result": "showed lytic activity"}, {"measurement": "Peptide concentration at which a substantial drop in killing occurs", "setting": "autologous iDC [5]", "result": ".001 µg/mL"}, {"measurement": "Surface expression of CD8 on peptide reactive CTL", "setting": "[2]", "result": "decreased"}]}
{"molecule": "TNF-α", "values": [{"measurement": "CD86 expression of DC matured with the factor", "setting": "DC [6]; exogenous TNF-α 50 ng/ml", "result": "high levels of CD86"}, {"measurement": "IL-12p70 producing ability of DC matured with the factor", "setting": "DC [7]", "result": "curtailed"}]}
{"molecule": "B1", "values": [{"measurement": "Effect on CTL-induced DC maturation (CD86 enhancement)", "setting": "DC [6]", "result": "did not inhibit"}]}
{"molecule": "B2", "values": [{"measurement": "Effect on CTL-induced DC maturation (CD86 enhancement)", "setting": "DC [6]", "result": "partially reduced"}]}
